Most compounds without a hit are left out; they make up all but 1.7% or so of the library.
TPT1 inh: Candida albicans TPT1 enzyme inhibitors, primary screen, biochemical, fluorescence polarization. 0.81% of 300,000 active. recombinant caTPT1, FP RNA substrate dephosphorylation. tRNA 2'-phosphotransferase TPT1 (Candida albicans SC5314). inhibition, % at 5 µM;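 active means inhibition above the mean of all tested compounds plus 3 SD, set per screening campaign, cut at about 24% in these data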
Rev-erbA mod: modulators of Rev-erb alpha DNA binding, primary screen, biochemical, FITC-DNA, fluorescence polarization, uHTS; 0.79% of 370,000 active; Nuclear receptor subfamily 1 group D member 1 (Homo sapiens), P20393; Rev-erbα–FITC-DNA binding, 90 min; activity, % at 10 µM;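 active means activity above about 14%, limit read from the data; passing the limit was not always enough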
CSN inh: inhibitors of CSN-mediated cullin deneddylation, primary screen, biochemical, fluorescence polarization, uHTS; 0.38% of 360,000 active; inhibition, % at 12.5 µM; AID 651999, 2013; Purified CSN, SCF-Nedd8-OG deneddylation; COP9 signalosome complex subunit 5 (Homo sapiens), Q92905;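 active means pattern-corrected inhibition above about 35%, with an unprinted fluorescence ratio check between 0.5 and 1.5, limit read from the data, passing the limit was not always enough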
Target sequence (Q92905 whole entry, looked up, one chain of several): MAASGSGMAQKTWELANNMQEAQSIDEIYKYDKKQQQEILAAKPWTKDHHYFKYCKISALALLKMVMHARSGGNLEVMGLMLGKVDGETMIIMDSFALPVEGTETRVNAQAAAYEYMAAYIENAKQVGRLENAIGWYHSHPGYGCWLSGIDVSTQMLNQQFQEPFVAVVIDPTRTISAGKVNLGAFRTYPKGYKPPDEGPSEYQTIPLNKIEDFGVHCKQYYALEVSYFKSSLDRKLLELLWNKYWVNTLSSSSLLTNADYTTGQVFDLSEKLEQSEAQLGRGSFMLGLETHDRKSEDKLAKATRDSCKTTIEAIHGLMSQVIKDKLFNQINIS
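assay system = purified human Csn5 enzyme expressed in HEK293T cells | amount = 0.24 nM enzyme | buffer or medium = Tris/NaCl/DTT buffer, pH 7.5 | reagent = 10 nM SCFSkp2-Nedd8OG | compound = one concentration, 12.5 µM, 0.25% DMSO | times = 90 min reaction at room temperature | signal = FP | read-out basis = % inhibition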
HNF4A DNA FP: change in binding of human HNF4A to DNA, primary screen, biochemical, fluorescence polarization, FITC-DNA; 1 h; 0.3% of 360,000 active; activity change, % at 10 µM; in the data active means activity change above about 30%, passing the limit was not always enough
caTPT1 confirm: Candida albicans TPT1 inhibitors, confirmation, biochemical, fluorescence polarization, triplicate; shares compounds with TPT1 inh; AID 2149, 2009; 74% of 2,400 active; recombinant caTPT1, RNase T1 coupled; inhibition, % at 5 µM;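 active means inhibition above the primary screen limit, the mean inhibition of all tested compounds plus 3 SD, cut at about 25% in these data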
RNase T1 inh: RNase T1 inhibitors, counter-screen for TPT1 inhibitor project, biochemical, fluorescence polarization | shares compounds with TPT1 inh | RNase T1 cleavage, 1536-well | inhibition, % at 5 µM | 83% of 2,400 active | AID 2153, 2009;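 active means inhibition above the solvent-only control well mean plus 3 SD, limit set per screening run, cut at about 23% in these data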;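 further: inhibitors block cleavage so intact labeled substrate keeps polarization high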
Target sequence (P00651 whole entry, looked up): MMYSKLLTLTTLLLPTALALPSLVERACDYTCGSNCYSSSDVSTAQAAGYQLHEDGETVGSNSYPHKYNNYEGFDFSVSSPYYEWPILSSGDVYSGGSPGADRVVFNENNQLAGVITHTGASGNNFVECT
CSN deneddyl val: Csn5 deneddylation inhibitors, confirmation, biochemical, fluorescence polarization, single concentration, SCF-Nedd8OG substrate. shares compounds with CSN inh. Csn5 deneddylation of SCF-Nedd8OG, 90 min. inhibition, % at 16.6 µM. 62% of 540 active. AID 720654, 2013; in the data active means inhibition above about 50%
MMP2 cntr CSN: MMP-2 protease inhibition counter-screen, confirmation, counter-screen for CSN deneddylation inhibitor project, biochemical, fluorescence, single concentration; recombinant MMP-2, FRET substrate fluorescence, 60 min; inhibition, % at 16.6 µM; AID 720655, 2013; 33% of 540 active; shares compounds with CSN inh;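 active means corrected plate-normalized z-score of 5 or more, or -5 or less, or inhibition of 15% or more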
Thrombin counter: counter-screen for CSN deneddylation inhibitors: bovine thrombin inhibition; shares compounds with CSN inh; bovine thrombin cleavage of Ub4-pepOG, fluorescence polarization; inhibition, % at 16.6 µM; 49% of 540 active;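 active means inhibition at or above a set limit, with a fluorescence interference ratio between 0.5 and a set maximum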
HNF4A confirm: change in HNF4A binding to DNA, retest, confirmation, biochemical, fluorescence polarization, FITC-DNA; activity change, % at 12.5 µM; shares compounds with HNF4A DNA FP; 1 h; 99% of 210 active; call rule not given here
Rev-erbA confirm: modulators of Rev-erb alpha DNA binding, confirmation, biochemical, FITC-DNA, fluorescence polarization, single point; shares compounds with Rev-erbA mod; 90 min; activation, % at 25 µM; 61% of 3,000 active;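 active means activation at or above a set limit, or at least 3 SD above the negative control mean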
RORg DNA counter: modulation of RORgamma DNA binding, dose response, counter-screen for Rev-erb alpha modulator project, biochemical, fluorescence polarization, FITC-DNA; shares compounds with Rev-erbA mod; IC50, µM; purified RORgamma protein-FITC-DNA binding; 8% of 910 active;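 active means Compounds whose fitted half-maximal concentration for disrupting protein-DNA binding is below 10 micromolar; the record names Rev-erb in its text, so the target is in doubt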
Each line names hits and unclear results; the compound was inactive in the other large screens (follow-up assays come after a bar, where shown).

COc1ccccc1N=Nc1nc(-c2ccccc2)c(-c2ccccc2)[nH]1	TPT1 inh 25, Rev-erbA mod 35 | caTPT1 confirm 33 | RNase T1 inh 42 | Rev-erbA confirm 41 | RORg DNA counter 1.1
CSc1nnc(C)c(/C=C/Nc2ccc(Cl)cc2)n1	TPT1 inh 154, HNF4A DNA FP 59 | caTPT1 confirm 121 | RNase T1 inh 117 | HNF4A confirm 55
Cc1cccc(NC(=O)c2cnc3scc(C)n3c2=O)c1	none
COc1ccc(N/C=C/c2nc(SC)nnc2C)cc1	TPT1 inh 111, HNF4A DNA FP 45 | caTPT1 confirm 108 | RNase T1 inh 111 | HNF4A confirm 62
COc1cccc(C=C2SC(=S)N(Cc3ccco3)C2=O)c1OC	none (no result: TPT1 inh, CSN inh, HNF4A DNA FP)
CCC(=O)c1cn(CC(=O)Nc2cccc(C)c2C)c2ccccc12	none
CC(=O)c1cc2c(=O)c3ccccc3oc2nc1C	none
Cc1cccc(CN[C@@H]2CC[C@@]34CCCN3C(=O)CCC[C@H]4C2)c1	none (no result: TPT1 inh, CSN inh, HNF4A DNA FP)
COc1ccc2cc(C(=O)N/N=C/c3sc4ccccc4c3O)ccc2c1	TPT1 inh 136, Rev-erbA mod 28 | caTPT1 confirm 135 | RNase T1 inh 126 | Rev-erbA confirm 27
O=C(OCCN1C(=O)c2cccc3c(N4CCOCC4)ccc(c23)C1=O)c1ccccc1Cl	TPT1 inh 53, Rev-erbA mod 40 | caTPT1 confirm 63 | RNase T1 inh 70 | Rev-erbA confirm 56 | RORg DNA counter inactive
O=C(O)C(=O)/C(=C\c1ccc([N+](=O)[O-])cc1)c1ccc2ccccc2n1	none
Cc1cc(Nc2ccc(OC(F)F)cc2)cc(=O)n1-c1ccc(OC(F)F)cc1	none (no result: TPT1 inh, CSN inh, HNF4A DNA FP)
CCCC(C)NC(=O)Cc1ccc(Br)cc1 (centres undefined)	none
COc1ccc2c(/C=N/Nc3ccc(C(=O)O)cc3)c[nH]c2c1	TPT1 inh 56, HNF4A DNA FP 52 | caTPT1 confirm 39 | RNase T1 inh 50 | HNF4A confirm 35
COc1ccccc1N1C(=O)S/C(=C\c2ccc(C)s2)C1=O	TPT1 inh 34, HNF4A DNA FP 43 | caTPT1 confirm 38 | RNase T1 inh 53 | HNF4A confirm 76
CCn1c2ccccc2c2cc(NC(=O)COC(=O)c3cc(F)ccc3F)ccc21	none (no result: TPT1 inh, CSN inh, HNF4A DNA FP)
COc1ccc(C(=O)/C=C/c2ccccc2)c(OC)c1	none
CC1Nc2ccc(C(=O)NC3CCCCC3)cc2NC1=O (centres undefined)	TPT1 inh 34, CSN inh 57, HNF4A DNA FP 61 | caTPT1 confirm 39 | RNase T1 inh 48 | HNF4A confirm 49
COc1ccccc1NC(=O)CSc1nc(N)c(C#N)cc1C#N	TPT1 inh 32, Rev-erbA mod 73 | caTPT1 confirm 39 | RNase T1 inh 50 | Rev-erbA confirm 65 | RORg DNA counter inactive
CC1=NN(c2ccccc2)C(=O)/C1=C/C=C/C=C/N(C)C	TPT1 inh 124, Rev-erbA mod 51 | caTPT1 confirm 94 | RNase T1 inh 102 | Rev-erbA confirm 53
Cc1cc(N2CCCC2)ccc1/C=C1\NC(=S)N(C)C1=O	TPT1 inh 164, Rev-erbA mod 30 | caTPT1 confirm 167 | RNase T1 inh 154 | Rev-erbA confirm 50 | RORg DNA counter inactive
Cn1cccc1/C=C1\SC(=S)N(NC(=O)c2cccc(Cl)c2)C1=O	TPT1 inh 86, CSN inh 36, HNF4A DNA FP 61 | caTPT1 confirm 98 | RNase T1 inh 111 | HNF4A confirm 97
Cc1ccccc1C(=O)/C=C1/SCC(=O)N1C	TPT1 inh 27, CSN inh 46, HNF4A DNA FP 38 | caTPT1 confirm inactive | RNase T1 inh 28 | HNF4A confirm 59
CCN1C(=O)CS/C1=C(\C#N)S(=O)(=O)c1ccccc1	TPT1 inh 104, HNF4A DNA FP 40 | caTPT1 confirm 80 | RNase T1 inh 90 | HNF4A confirm 43
COC1=C[C@H](C(=O)NCc2ccc(OC)cc2)C(C)C(c2ccccc2)CC1=O (some centres undefined)	none (no result: TPT1 inh, CSN inh, HNF4A DNA FP)
N#CCC(=O)Nc1ccc(C(=O)NCC(c2ccco2)N2CCCCC2)cc1 (centres undefined)	TPT1 inh 48, CSN inh 42, HNF4A DNA FP 67 | caTPT1 confirm 56 | RNase T1 inh 66 | HNF4A confirm 44
O=C(N/N=C/c1ccc(N2CCOCC2)cc1)c1ccc(NS(=O)(=O)c2cccs2)cc1	none
O=C1c2cccc3c(N4CCCCC4)ccc(c23)C(=O)N1CCO	TPT1 inh 50, Rev-erbA mod 47 | caTPT1 confirm inactive | RNase T1 inh inactive | Rev-erbA confirm 33 | RORg DNA counter inactive

Bioassay records (PubChem)
